ChEMBL document CHEMBL1144999, “Identification of a novel, selective GABA(A) alpha5 receptor inverse agonist which enhances cognition” (J Med Chem, 2003)

Key:
[1] = target: T1, GABA-A receptor; alpha-5/beta-3/gamma-2 (Homo sapiens) (UniProt P18507+P28472+P31644); assay: Efficacy for GABA-A receptor alpha-5-beta-3-gamma-2 subunits expressed in Xenopus laevis oocytes by two-electrode voltage clamp recording; format: cell-based; settings: Oocyte
Method in brief: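 Two-electrode voltage clamp on Xenopus laevis oocytes injected with human α5β3γ2 cDNA, recorded 2-4 days after injection. Expression checked with 3 mM GABA; oocytes with currents <0.3 μA rejected. A GABA EC20 was determined per oocyte. Compound applied at a single concentration near 100× Ki. Efficacy (%) = (current with compound/control EC20 current × 100) − 100.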

[2] = target: GABA-A receptor; alpha-1/beta-3/gamma-2 (Homo sapiens) (UniProt P14867+P18507+P28472); assay: Efficacy for human GABA-A receptor alpha-1-beta-3-gamma-2 subunits expressed in mammalian fibroblast L(tk-)cells; format: cell-based
[3] = target: GABA-A receptor; alpha-2/beta-3/gamma-2 (Homo sapiens) (UniProt P18507+P28472+P47869); assay: Efficacy for human GABA-A receptor alpha-2-beta-3-gamma-2 subunits expressed in mammalian fibroblast L(tk-)cells; format: cell-based
[4] = target: T2, Gamma-aminobutyric acid receptor subunit alpha-5 (Homo sapiens) (UniProt P31644); assay: Binding selectivity for human gamma-aminobutyric-acid A receptor alpha-5 over GABA A alpha1,alpha2 and alpha-3 receptors
T2 sequence (whole entry): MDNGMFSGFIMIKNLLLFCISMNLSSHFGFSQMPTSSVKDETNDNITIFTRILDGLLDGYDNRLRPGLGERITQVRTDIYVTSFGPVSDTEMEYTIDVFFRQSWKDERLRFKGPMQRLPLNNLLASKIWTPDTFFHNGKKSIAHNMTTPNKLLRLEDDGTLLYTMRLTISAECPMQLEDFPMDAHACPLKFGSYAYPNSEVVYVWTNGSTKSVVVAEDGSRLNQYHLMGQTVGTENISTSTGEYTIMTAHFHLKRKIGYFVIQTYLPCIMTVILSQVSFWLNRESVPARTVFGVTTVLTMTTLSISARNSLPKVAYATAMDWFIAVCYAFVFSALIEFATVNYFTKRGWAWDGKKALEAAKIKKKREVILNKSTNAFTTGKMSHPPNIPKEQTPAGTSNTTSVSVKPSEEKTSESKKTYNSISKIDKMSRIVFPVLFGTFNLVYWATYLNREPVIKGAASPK

[5] = target: T1, GABA-A receptor; alpha-5/beta-3/gamma-2 (Homo sapiens); assay: Efficacy for human GABA-A receptor alpha-5-beta-3-gamma-2 subunits expressed in mammalian fibroblast L(tk-)cells; format: cell-based
[6] = target: GABA-A receptor; alpha-3/beta-3/gamma-2 (Homo sapiens) (UniProt P18507+P28472+P34903); assay: Efficacy for human GABA-A receptor alpha-3-beta-3-gamma-2 subunits expressed in mammalian fibroblast L(tk-)cells; format: cell-based
[7] = target: T2, Gamma-aminobutyric acid receptor subunit alpha-5 (Homo sapiens); assay: Binding selectivity for GABA-A alpha5 subunit over GABA-A alpha1,alpha2 or alpha3 subunit receptors
Method in brief: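 Ki from [3H]Ro 15-1788 displacement at human recombinant α1, α2, α3 or α5 with β3γ2 receptors in L(tk-) cell membranes. […] Ki is geometric mean ± SEM of three determinations, and the ratio is taken against the α5 Ki.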

[8] = target: T3, Gamma-aminobutyric acid receptor subunit alpha-5 (Mus musculus) (UniProt Q8BHJ7); assay: In vivo [3H]L-655708 binding to mouse GABA-A receptor alpha-5 subunit at 3 mg/kg ip dose; format: organism-based; design: dose 3 mg/kg
T3 sequence (whole entry): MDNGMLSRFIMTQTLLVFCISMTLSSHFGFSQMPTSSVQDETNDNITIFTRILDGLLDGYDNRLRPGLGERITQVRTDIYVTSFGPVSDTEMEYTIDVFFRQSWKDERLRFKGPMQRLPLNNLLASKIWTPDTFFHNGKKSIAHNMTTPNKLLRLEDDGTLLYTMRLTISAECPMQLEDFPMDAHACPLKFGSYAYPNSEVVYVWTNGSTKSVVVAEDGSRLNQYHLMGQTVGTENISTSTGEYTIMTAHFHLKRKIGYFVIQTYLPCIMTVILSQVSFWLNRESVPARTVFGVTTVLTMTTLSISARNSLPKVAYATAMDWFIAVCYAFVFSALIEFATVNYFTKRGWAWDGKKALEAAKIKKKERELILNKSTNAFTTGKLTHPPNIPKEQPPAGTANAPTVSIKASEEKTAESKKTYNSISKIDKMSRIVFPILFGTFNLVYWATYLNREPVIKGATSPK
Method in brief: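 Mice were dosed ip at 10 mL/kg in 70% PEG 300. Controls were vehicle (total binding) and 5 mg/kg bretazenil (nonspecific). [3H]L-655,708 (11 µCi/mL, 1 mL/kg) was given iv 1 min before killing, 30 min after drug. Forebrain was homogenized in ice-cold 10 mM KH2PO4/100 mM KCl pH 7.4, filtered and counted by scintillation. Occupancy = 100 − (drug/vehicle specific binding)×100.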

[9] = target: GABA-A receptor; anion channel; assay: Binding affinity for GABA-A Benzodiazepine receptor; format: protein-complex assay
Method in brief: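 Displacement of [3H]Ro 15-1788 binding from harvested L(tk-) cells stably expressing human recombinant GABA-A receptors with β3 and γ2 subunits plus α1, α2, α3 or α5. […] Ki given as geometric mean ± SEM of three independent determinations.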

SMILES | Efficacy [1] | Efficacy [2] | Efficacy [3] | Selectivity [4] | Efficacy [5] | Efficacy [6] | Selectivity [7] | Occupancy [8] | Ki [9]
CCc1c(C(=O)OC)ncc2[nH]c3cc(OC)c(OC)cc3c12 | -34 | -71% | -53% | 6 |  |  |  |  | 
CC1(C)CC(=O)c2c(SCCO)sc(-c3nccs3)c2C1 | -38 | -21% | -1% |  | -51% | -3% | 13 | 91% | 
CC(=O)c1cc2c(s1)CCCC1=C2NN(c2ccc(Cl)cc2)C(=O)C1 |  |  |  |  |  |  |  |  | 4.2 nM
